# Assay results: ChEMBL document CHEMBL1649568, “Efficacy of aerosol MP-376, a levofloxacin inhalation solution, in models of mouse lung infection due to Pseudomonas aeruginosa” (Antimicrob Agents Chemother, 2009)
# Columns and labels:
# Pseudomonas aeruginosa [1] = assay: Antimicrobial activity against Pseudomonas aeruginosa ATCC 27853 infected in Swiss neutropenic mouse assessed as reduction in lung bacterial load at 32 mg/kg, ip BID administered 24 hrs post infection; format: functional; settings: route intraperitoneal
# In short: (§1)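 Female Swiss mice (5–6 wk) made neutropenic with cyclophosphamide 150 mg/kg i.p. on days 1 and 3. On day 4, intratracheal instillation of 0.05 ml strain ATCC 27853 suspension at ca. 1–6 × 10⁵ CFU/ml. From 24 h postinfection, two i.p. doses over 24 h, n = 8. Lungs taken 12–16 h after the last dose, homogenized in saline and plated; mean log CFU/lung compared with an untreated baseline group.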
# Mus musculus [2] = assay: Cmax in mouse at 60 mg/kg, administered as single dose through aerosol; format: ADME, organism-based; design: dose 60 mg/kg; settings: in vivo, inhaled_or_intranasal
# Pseudomonas aeruginosa [3] = assay: Antimicrobial activity against Pseudomonas aeruginosa ATCC 27853 infected in Swiss neutropenic mouse assessed as reduction in lung bacterial load at 63 mg/kg, ip BID administered 24 hrs post infection; format: functional; settings: route intraperitoneal; in short: as §1
# Pseudomonas aeruginosa [4] = assay: Antimicrobial activity against Pseudomonas aeruginosa NH57388A infected in Swiss neutropenic mouse assessed as lung bacterial load at 60 mg/kg, ip BID administered 24 hrs post infection (reference value: 8.89 logCFU); format: functional; settings: route intraperitoneal
# Pseudomonas aeruginosa [5] = assay: Antimicrobial activity against Pseudomonas aeruginosa ATCC 27853 infected in Swiss neutropenic mouse assessed as reduction in lung bacterial load at […], ip BID administered 24 hrs post infection; format: functional; settings: route intraperitoneal
# Pseudomonas aeruginosa [6] = assay: Antimicrobial activity against Pseudomonas aeruginosa NH57388A infected in Swiss neutropenic mouse assessed as lung bacterial load at 15 mg/kg, ip BID administered 24 hrs post infection (reference value: 8.89 logCFU); format: functional; settings: route intraperitoneal
# Pseudomonas aeruginosa [7] = assay: Antimicrobial activity against Pseudomonas aeruginosa NH57388A infected in Swiss neutropenic mouse assessed as lung bacterial load at 30 mg/kg, ip BID administered 24 hrs post infection (reference value: 8.89 logCFU); format: functional; settings: route intraperitoneal
# Mus musculus [8] = assay: Cmax in mouse at 60 mg/kg, ip administered as single dose; format: ADME, organism-based; design: dose 60 mg/kg, route intraperitoneal; settings: in vivo
# Pseudomonas aeruginosa [9] = assay: Antimicrobial activity against Pseudomonas aeruginosa ATCC 27853 by broth microdilution method; format: functional
# In short: (§2)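 Broth microdilution per CLSI. Inoculum 5 × 10⁵ CFU/ml, twofold dilutions of antibiotic in medium, 24 h at 35°C. Growth read at 600 nm and by eye with a reading mirror. MIC is the lowest concentration with no visible growth.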
# Mus musculus [10] = species: Mus musculus; assay: Toxicity in Pseudomonas aeruginosa ATCC 27853 infected Swiss mouse; format: functional
# Pseudomonas aeruginosa [11] = assay: Antimicrobial activity against Pseudomonas aeruginosa ATCC 27853 infected in Swiss neutropenic mouse assessed as mouse survival rate at 60 mg/kg BID administered 24 hrs post infection through aerosol
# Pseudomonas aeruginosa [12] = assay: Bactericidal activity against Pseudomonas aeruginosa NH57388A infected in Swiss neutropenic mouse assessed as reduction in lung bacterial load at 60 mg/kg BID administered 24 hrs post infection through aerosol; format: functional
# In short: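 In the chronic alginate-embedded NH57388A lung infection (cyclophosphamide 150 mg/kg i.p. once, 4 days before; about 10⁸ CFU/ml inoculum), mice got aerosol doses by microsprayer (50 µl, isoflurane) twice daily for 3 days from 24 h postinfection. Lungs homogenized and plated 12–16 h after the final dose; log CFU/lung.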
# Pseudomonas aeruginosa [13] = assay: Antimicrobial activity against Pseudomonas aeruginosa isolate NH57388A by broth microdilution method; format: functional; in short: as §2
# Pseudomonas aeruginosa [14] = assay: Antimicrobial activity against Pseudomonas aeruginosa ATCC 27853 infected in Swiss neutropenic mouse assessed as mouse survival rate at 400 mg/kg BID administered 24 hrs post infection through aerosol; format: functional
# In short: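 Female Swiss mice were made neutropenic (cyclophosphamide 150 mg/kg i.p., days 1 and 3) and infected intratracheally on day 4 with ATCC 27853, 0.05 ml at ca. 1–6 × 10⁵ CFU/ml. Aerosol via microsprayer to the bifurcation (50 µl) under isoflurane, twice daily for 48 h from 24 h postinfection. Survival observed to 9 days postinfection, n = 10.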
Compound,log10cfu (Pseudomonas aeruginosa [1]),Cmax (Mus musculus [2]) [mg/kg],log10cfu (Pseudomonas aeruginosa [3]),log10cfu (Pseudomonas aeruginosa [4]),log10cfu (Pseudomonas aeruginosa [5]),log10cfu (Pseudomonas aeruginosa [6]),log10cfu (Pseudomonas aeruginosa [7]),Cmax (Mus musculus [8]) [mg/kg],MIC (Pseudomonas aeruginosa [9]) [µg/mL],MTD (Mus musculus [10]) [mg/kg],Activity (Pseudomonas aeruginosa [11]) [%],log10cfu (Pseudomonas aeruginosa [12]),MIC (Pseudomonas aeruginosa [13]) [µg/mL],Activity (Pseudomonas aeruginosa [14]) [%]
C[C@H]1COc2c(N3CCN(C)CC3)c(F)cc3c(=O)c(C(=O)O)cn1c23.C[C@H]1COc2c(N3CCN(C)CC3)c(F)cc3c(=O)c(C(=O)O)cn1c23.O [LEVOFLOXACIN],0.65,550,2.7,4.93,3.5,7.83,5.73,18.6,,,,,,
NC[C@H]1O[C@H](O[C@H]2[C@H](O)[C@@H](O[C@H]3O[C@H](CO)[C@@H](O)[C@H](N)[C@H]3O)[C@H](N)C[C@@H]2N)[C@H](N)C[C@@H]1O [TOBRAMYCIN],,,,,,,,,0.25,60,60,2.9,0.5,
C[C@H]1[C@H](NC(=O)/C(=N\OC(C)(C)C(=O)O)c2csc(N)n2)C(=O)N1S(=O)(=O)O [AZTREONAM],,,,,,,,,4,400,,,4,20
